{
  "source": "ChEMBL document CHEMBL1914395",
  "about": "“Design, synthesis, and biological evaluation of callophycin A and analogues as potential chemopreventive and anticancer agents” (Bioorg Med Chem, 2011)",
  "data": [
    {"target": "NAD(P)H dehydrogenase [quinone] 1 (Mus musculus) (UniProt Q64669)", "sequence (Q64669 whole entry)": "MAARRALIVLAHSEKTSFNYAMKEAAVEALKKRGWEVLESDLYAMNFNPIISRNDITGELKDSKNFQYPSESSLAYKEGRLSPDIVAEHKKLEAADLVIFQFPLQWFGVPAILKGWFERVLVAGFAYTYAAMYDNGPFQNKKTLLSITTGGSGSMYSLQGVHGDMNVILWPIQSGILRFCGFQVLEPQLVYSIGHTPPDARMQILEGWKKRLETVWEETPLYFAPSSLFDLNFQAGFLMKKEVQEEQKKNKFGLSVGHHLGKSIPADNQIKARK", "test": "Induction of quinone reductase 1 activity in mouse Hepa-1c1c7 cells at 50 uM by MTT assay relative to untreated control", "format": "cell-based", "conditions": "not given", "how_it_was_run": "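Hepa 1c1c7 murine hepatoma cells treated with compound at 50 μM. QR1 measured by NADPH-dependent, menadiol-mediated reduction of MTT to formazan. Protein measured by crystal violet staining of identical plates. Specific activity is nmol formazan per mg protein per min. Induction ratio is treated versus DMSO-treated control.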", "values": [
      {"smiles": "COC(=O)[C@H]1Cc2c([nH]c3ccccc23)CN1Cc1ccc(OCc2ccccc2)cc1", "Ratio": 1.4},
      {"smiles": "O=C(O)[C@H]1Cc2c([nH]c3ccccc23)CN1S(=O)(=O)c1ccc(Br)cc1", "Ratio": 1.3},
      {"smiles": "C=CCOC(=O)N1Cc2[nH]c3ccccc3c2C[C@@H]1C(=O)OC", "Ratio": 2.8}
    ]},
    {"tested_on": "not listed separately", "test": "Inhibition of TNF-alpha-induced NFkappaB activation in human HEK293 cells after 6 hrs by luciferase assay", "format": "cell-based", "conditions": "HEK293, 6 h", "how_it_was_run": "(§1)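 Cells incubated 6 h with TNFα plus test compound, then luciferase activity measured. Results expressed as percent of TNFα-treated control. Screening concentration 50 μM.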", "units": {"IC50": "µM"}, "values": [
      {"smiles": "Cc1ccc(S(=O)(=O)N[C@@H](Cc2ccccc2)C(=O)CCl)cc1", "note": "[TPCK]", "IC50": 4.9}
    ]},
    {"target": "NAD(P)H dehydrogenase [quinone] 1 (Mus musculus) (UniProt Q64669)", "test": "Induction of quinone reductase 1 in mouse Hepa 1c1c7 cells assessed as concentration of compound required to double enzyme activity by MTT assay", "format": "cell-based", "conditions": "not given", "how_it_was_run": "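Dose-response in Hepa 1c1c7 cells, run for substances with induction ratio >2 at 50 μM. QR1 activity measured as menadiol-mediated, NADPH-dependent MTT reduction to formazan, normalised to crystal violet protein content. CD is the concentration that doubles specific activity relative to DMSO control.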", "units": {"CD": "µM"}, "values": [
      {"smiles": "C=CCOC(=O)N1Cc2[nH]c3ccccc3c2C[C@@H]1C(=O)OC", "CD": 15.9}
    ]},
    {"tested_on": "HEK293", "test": "Inhibition of TNF-alpha-induced NFkappaB activation in human HEK293 cells assessed as cell survival at 50 uM after 6 hrs by luciferase assay relative to control", "format": "cell-based", "conditions": "not given", "units": {"Survival": "%"}, "values": [
      {"smiles": "COC(=O)[C@H]1Cc2c([nH]c3ccccc23)CN1Cc1ccc(OCc2ccccc2)cc1", "Survival": 91},
      {"smiles": "O=C(O)[C@H]1Cc2c([nH]c3ccccc23)CN1S(=O)(=O)c1ccc(Br)cc1", "Survival": 252},
      {"smiles": "C=CCOC(=O)N1Cc2[nH]c3ccccc3c2C[C@@H]1C(=O)OC", "Survival": 97.6}
    ]},
    {"target": "T1, Nitric oxide synthase, inducible (Mus musculus, UniProt P29477)", "T1 sequence (P29477 whole entry)": "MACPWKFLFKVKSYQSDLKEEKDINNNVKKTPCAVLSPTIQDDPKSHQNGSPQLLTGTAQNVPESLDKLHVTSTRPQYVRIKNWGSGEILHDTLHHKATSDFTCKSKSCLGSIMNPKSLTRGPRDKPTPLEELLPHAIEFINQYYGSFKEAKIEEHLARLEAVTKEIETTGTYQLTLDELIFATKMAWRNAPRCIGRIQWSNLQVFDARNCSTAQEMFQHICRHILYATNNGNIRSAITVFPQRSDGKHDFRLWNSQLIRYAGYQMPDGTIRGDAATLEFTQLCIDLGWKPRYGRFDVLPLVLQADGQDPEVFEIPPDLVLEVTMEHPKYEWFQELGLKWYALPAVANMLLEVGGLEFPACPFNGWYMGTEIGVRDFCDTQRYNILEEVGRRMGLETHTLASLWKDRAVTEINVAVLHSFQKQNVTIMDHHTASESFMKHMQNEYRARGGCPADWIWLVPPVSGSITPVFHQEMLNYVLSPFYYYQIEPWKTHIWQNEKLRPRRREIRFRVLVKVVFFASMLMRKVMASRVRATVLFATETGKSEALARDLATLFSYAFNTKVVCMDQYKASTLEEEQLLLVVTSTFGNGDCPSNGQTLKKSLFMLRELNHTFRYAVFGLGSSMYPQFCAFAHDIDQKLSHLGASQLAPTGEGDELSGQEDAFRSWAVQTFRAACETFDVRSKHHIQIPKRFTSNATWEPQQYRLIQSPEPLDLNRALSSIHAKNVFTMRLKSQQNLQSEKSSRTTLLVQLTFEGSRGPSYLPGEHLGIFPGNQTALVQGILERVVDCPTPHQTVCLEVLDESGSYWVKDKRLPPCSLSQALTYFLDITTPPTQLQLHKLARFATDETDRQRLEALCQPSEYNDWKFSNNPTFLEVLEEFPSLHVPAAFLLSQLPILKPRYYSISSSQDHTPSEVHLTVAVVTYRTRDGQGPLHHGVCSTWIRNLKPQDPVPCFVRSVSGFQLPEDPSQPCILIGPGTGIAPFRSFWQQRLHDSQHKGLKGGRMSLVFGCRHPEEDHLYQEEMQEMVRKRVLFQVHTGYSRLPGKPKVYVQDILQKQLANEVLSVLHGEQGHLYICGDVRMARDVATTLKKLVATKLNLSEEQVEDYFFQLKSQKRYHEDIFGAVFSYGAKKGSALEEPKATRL", "test": "Inhibition of iNOS-mediated nitric oxide production in LPS-stimulated mouse RAW 264.7 cells pretreated 15 mins before LPS challenge measured after 20 hrs relative to control", "format": "cell-based", "conditions": "not given", "how_it_was_run": "(§2)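 RAW 264.7 cells cultured 24 h at 37°C, then given serially diluted compounds for 15 min before LPS (1 μg/mL) for 20 h. Nitrite in the medium measured with Griess reagent at 540 nm against a sodium nitrite standard curve. Cytotoxicity checked by SRB under the same conditions.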", "units": {"IC50": "µM"}, "values": [
      {"smiles": "COC(=O)[C@H]1Cc2c([nH]c3ccccc23)CN1Cc1ccc(OCc2ccccc2)cc1", "IC50": 29.4},
      {"smiles": "O=C(O)[C@H]1Cc2c([nH]c3ccccc23)CN1S(=O)(=O)c1ccc(Br)cc1", "IC50": 46.1},
      {"smiles": "C=CCOC(=O)N1Cc2[nH]c3ccccc3c2C[C@@H]1C(=O)OC", "IC50": 27.7}
    ]},
    {"target": "NAD(P)H dehydrogenase [quinone] 1 (Mus musculus) (UniProt Q64669)", "test": "Induction of quinone reductase 1 activity in mouse Hepa-1c1c7 cells assessed as cell survival at 50 uM by MTT assay relative to control", "format": "cell-based", "conditions": "not given", "units": {"Survival": "%"}, "values": [
      {"smiles": "COC(=O)[C@H]1Cc2c([nH]c3ccccc23)CN1Cc1ccc(OCc2ccccc2)cc1", "Survival": 85.4},
      {"smiles": "O=C(O)[C@H]1Cc2c([nH]c3ccccc23)CN1S(=O)(=O)c1ccc(Br)cc1", "Survival": 88.3},
      {"smiles": "C=CCOC(=O)N1Cc2[nH]c3ccccc3c2C[C@@H]1C(=O)OC", "Survival": 77.3}
    ]},
    {"target": "T2, Aromatase (Homo sapiens, UniProt P11511)", "T2 sequence (P11511 whole entry)": "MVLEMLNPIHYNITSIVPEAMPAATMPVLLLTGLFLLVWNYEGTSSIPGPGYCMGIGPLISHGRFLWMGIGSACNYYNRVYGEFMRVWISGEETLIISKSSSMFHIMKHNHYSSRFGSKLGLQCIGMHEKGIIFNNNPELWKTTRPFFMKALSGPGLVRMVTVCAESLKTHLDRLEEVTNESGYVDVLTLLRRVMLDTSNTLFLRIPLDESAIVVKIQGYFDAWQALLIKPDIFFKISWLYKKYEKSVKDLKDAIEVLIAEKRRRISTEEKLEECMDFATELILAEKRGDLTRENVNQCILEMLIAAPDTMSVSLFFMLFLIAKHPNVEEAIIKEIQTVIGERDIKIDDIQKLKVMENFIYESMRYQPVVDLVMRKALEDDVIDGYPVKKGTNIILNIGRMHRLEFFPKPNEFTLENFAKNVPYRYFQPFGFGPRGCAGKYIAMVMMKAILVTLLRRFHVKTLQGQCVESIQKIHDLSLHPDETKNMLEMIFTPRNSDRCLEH", "test": "Inhibition of aromatase at 50 uM after 10 mins preincubation by plate reader relative to control", "conditions": "not given", "how_it_was_run": "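CYP19 enzyme. Compound pre-incubated 10 min with an NADPH-regenerating system (NADP+, glucose 6-phosphate, G6PDH, MgCl2, albumin) in 50 mM potassium phosphate pH 7.4. Enzyme and 0.4 μM dibenzylfluorescein substrate then added, 30 min at 37 °C. Quenched with 2 N NaOH and incubated a further 2 h at 37 °C. Fluorescence read at ex 485/em 530 nm. Compound tested at 50 μM.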", "units": {"inhibition at 50 µM": "%"}, "values": [
      {"smiles": "COC(=O)[C@H]1Cc2c([nH]c3ccccc23)CN1Cc1ccc(OCc2ccccc2)cc1", "inhibition at 50 µM": 27.3},
      {"smiles": "O=C(O)[C@H]1Cc2c([nH]c3ccccc23)CN1S(=O)(=O)c1ccc(Br)cc1", "inhibition at 50 µM": 32.3},
      {"smiles": "C=CCOC(=O)N1Cc2[nH]c3ccccc3c2C[C@@H]1C(=O)OC", "inhibition at 50 µM": 35.1}
    ]},
    {"tested_on": "MCF7", "test": "Antiproliferative activity against human MCF7 cells after 72 hrs by SRB assay", "format": "functional, cell-based", "conditions": "MCF7, 72 h", "how_it_was_run": "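MCF7 cells, 1 × 10^4 per well, plated directly onto compounds and incubated 72 h at 37°C, 5% CO2. Fixed with 10% TCA, stained with 0.4% SRB in 1% acetic acid. Bound dye dissolved in 10 mM Tris pH 10.0, absorbance read at 515 nm. Survival expressed relative to DMSO-treated controls.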", "units": {"IC50": "µM"}, "values": [
      {"smiles": "CC[C@@]1(O)C(=O)OCc2c1cc1n(c2=O)Cc2cc3ccccc3nc2-1", "note": "[CAMPTOTHECIN]", "IC50": 0.056}
    ]},
    {"tested_on": "HEK293", "test": "Inhibition of TNF-alpha-induced NFkappaB activation in human HEK293 cells at 50 uM after 6 hrs by luciferase assay relative to control", "format": "cell-based", "conditions": "not given", "how_it_was_run": "as §1", "units": {"inhibition": "%"}, "values": [
      {"smiles": "COC(=O)[C@H]1Cc2c([nH]c3ccccc23)CN1Cc1ccc(OCc2ccccc2)cc1", "inhibition": 40.5},
      {"smiles": "O=C(O)[C@H]1Cc2c([nH]c3ccccc23)CN1S(=O)(=O)c1ccc(Br)cc1", "inhibition": 50.9},
      {"smiles": "C=CCOC(=O)N1Cc2[nH]c3ccccc3c2C[C@@H]1C(=O)OC", "inhibition": 50.7}
    ]},
    {"target": "T3, Nitric oxide synthase, inducible (Mus musculus) (UniProt P29477)", "T3 sequence (whole entry)": "T1 sequence (P29477 whole entry)", "test": "Inhibition of iNOS-mediated nitric oxide production in LPS-stimulated mouse RAW 264.7 cells assessed as cell survival at 50 uM pretreated 15 mins before LPS challenge measured after 20 hrs relative to control", "format": "cell-based", "conditions": "not given", "how_it_was_run": "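RAW 264.7 cells were incubated at 37°C, 5% CO2 for 24 h. They were then exposed to compound for 15 min before LPS (1 μg/mL) was added for 20 h. Cytotoxicity was measured by SRB staining under the same conditions. Survival is expressed as % relative to vehicle-treated controls at 50 μM.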", "units": {"Survival": "%"}, "values": [
      {"smiles": "COC(=O)[C@H]1Cc2c([nH]c3ccccc23)CN1Cc1ccc(OCc2ccccc2)cc1", "Survival": 86.8},
      {"smiles": "O=C(O)[C@H]1Cc2c([nH]c3ccccc23)CN1S(=O)(=O)c1ccc(Br)cc1", "Survival": 103},
      {"smiles": "C=CCOC(=O)N1Cc2[nH]c3ccccc3c2C[C@@H]1C(=O)OC", "Survival": 91.6}
    ]},
    {"tested_on": "MCF7", "test": "Antiproliferative activity against human MCF7 cells assessed as survival at 50 uM after 72 hrs by SRB assay relative to control", "format": "functional", "conditions": "MCF7, 72 h, read-out: Survival", "how_it_was_run": "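MCF7 cells (1 × 10^4 per well) were plated onto compound and kept at 37°C, 5% CO2 for 72 h. Cells were fixed in 10% TCA for 30 min and stained with 0.4% SRB in 1% acetic acid for 30 min. Bound dye was dissolved in 10 mM Tris (pH 10.0) and read at 515 nm. Survival is given as % of DMSO-treated controls, screened at 50 μM.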", "units": {"viability at 50 µM": "%"}, "values": [
      {"smiles": "COC(=O)[C@H]1Cc2c([nH]c3ccccc23)CN1Cc1ccc(OCc2ccccc2)cc1", "viability at 50 µM": 96.7},
      {"smiles": "O=C(O)[C@H]1Cc2c([nH]c3ccccc23)CN1S(=O)(=O)c1ccc(Br)cc1", "viability at 50 µM": 91.2},
      {"smiles": "C=CCOC(=O)N1Cc2[nH]c3ccccc3c2C[C@@H]1C(=O)OC", "viability at 50 µM": 69.5}
    ]},
    {"target": "T3, Nitric oxide synthase, inducible (Mus musculus)", "test": "Inhibition of iNOS-mediated nitric oxide production in LPS-stimulated mouse RAW 264.7 cells at 50 uM pretreated 15 mins before LPS challenge measured after 20 hrs relative to control", "format": "cell-based", "conditions": "not given", "how_it_was_run": "as §2", "units": {"inhibition": "%"}, "values": [
      {"smiles": "COC(=O)[C@H]1Cc2c([nH]c3ccccc23)CN1Cc1ccc(OCc2ccccc2)cc1", "inhibition": 75.9},
      {"smiles": "O=C(O)[C@H]1Cc2c([nH]c3ccccc23)CN1S(=O)(=O)c1ccc(Br)cc1", "inhibition": 56.2},
      {"smiles": "C=CCOC(=O)N1Cc2[nH]c3ccccc3c2C[C@@H]1C(=O)OC", "inhibition": 57.1}
    ]}
  ]
}
